{"source": "ChEMBL document CHEMBL1121715", "about": "“New antiarrhythmic agents. 4. 1'-(Aminoalkyl)-1,2,3,4-tetrahydronaphthalene-1-spiro-3'-pyrrolidine-2',5'-dione derivatives” (J Med Chem, 1981)", "key": {"Mus musculus [1]": {"organism": "Mus musculus", "test": "Percentage toxicity measured as convulsions.", "type": "organism-based", "details": "in vivo", "outline": "(§1)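 Mice (groups of 10) were dosed sc with drug in 0.9% saline and watched for 20 min for overt toxicity (ataxia, convulsions, loss of righting reflex, death) before chloroform exposure.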"}, "[2]": {"test": "Percentage toxicity measured as death of mice.", "type": "organism-based", "parameters": "concentration or dose not given beside the values", "details": "mouse, in vivo; read-out: Death"}, "Mus musculus [3]": {"organism": "Mus musculus", "test": "Percentage toxicity measured as loss of righting reflex.", "type": "organism-based", "details": "in vivo", "outline": "as §1"}, "Mus musculus [4]": {"tested_on": "Mus musculus", "test": "Protection against chloroform induced arrhythmias in mice after subcutaneous administration at 100 mg/kg dose.", "type": "functional", "outline": "(§2)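 Groups of 10 unanesthetized mice got sc injection of drug in 0.9% saline. After 20 min observation they were placed one by one in chloroform-vapor-saturated air. When breathing stopped, the thorax was opened and the heart inspected by eye; coordinated ventricular contractions counted as protected.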"}, "Mus musculus [5]": {"organism": "Mus musculus", "test": "Percentage toxicity measured as ataxia.", "type": "organism-based", "details": "in vivo", "outline": "as §1"}, "Mus musculus [6]": {"tested_on": "Mus musculus", "test": "Protection against chloroform induced arrhythmias was measured in mice after sc administration at given dose", "type": "functional", "outline": "as §2"}, "Mus musculus [7]": {"tested_on": "Mus musculus", "test": "Protection against chloroform induced arrhythmias was measured in mice after sc administration at given dose.", "type": "functional", "outline": "as §2"}}}
{"smiles": "CCN(CC)CCCN1C(=O)CC(c2ccccc2)C1=O", "note": "(configuration not stated)", "values": [{"measurement": "Convulsion", "setting": "Mus musculus [1]", "value": 0, "unit": "%"}, {"measurement": "mortality", "setting": "[2]", "value": 0, "unit": "%"}, {"measurement": "Loss of righting reflex", "setting": "Mus musculus [3]", "value": 0, "unit": "%"}, {"measurement": "Protection", "setting": "Mus musculus [4]", "value": 30, "unit": "%"}, {"measurement": "Ataxia", "setting": "Mus musculus [5]", "value": 0, "unit": "%"}]}
{"smiles": "CN(CCO)CCN1C(=O)CC2(CCCc3ccccc32)C1=O", "note": "(configuration not stated)", "values": [{"measurement": "Convulsion", "setting": "Mus musculus [1]", "value": 0, "unit": "%"}, {"measurement": "mortality", "setting": "[2]", "value": 0, "unit": "%"}, {"measurement": "Loss of righting reflex", "setting": "Mus musculus [3]", "value": 0, "unit": "%"}, {"measurement": "Protection", "setting": "Mus musculus [4]", "value": 30, "unit": "%"}, {"measurement": "Ataxia", "setting": "Mus musculus [5]", "value": 0, "unit": "%"}]}
{"smiles": "CCN(CC)CCCN1C(=O)CC2(CCCc3ccc(C)cc32)C1=O", "note": "(configuration not stated)", "values": [{"measurement": "Convulsion", "setting": "Mus musculus [1]", "value": 0, "unit": "%"}, {"measurement": "ED50", "setting": "Mus musculus [6]", "value": 210, "unit": "µmol/kg"}, {"measurement": "mortality", "setting": "[2]", "value": 0, "unit": "%"}, {"measurement": "Loss of righting reflex", "setting": "Mus musculus [3]", "value": 0, "unit": "%"}, {"measurement": "Protection", "setting": "Mus musculus [4]", "value": 70, "unit": "%"}, {"measurement": "Ataxia", "setting": "Mus musculus [5]", "value": 0, "unit": "%"}]}
{"smiles": "O=C1NC(=O)C(C2CCc3ccccc3C2)N1", "note": "(configuration not stated)", "values": [{"measurement": "Convulsion", "setting": "Mus musculus [1]", "value": 0, "unit": "%"}, {"measurement": "mortality", "setting": "[2]", "value": 0, "unit": "%"}, {"measurement": "Loss of righting reflex", "setting": "Mus musculus [3]", "value": 0, "unit": "%"}, {"measurement": "Protection", "setting": "Mus musculus [4]", "value": 20, "unit": "%"}, {"measurement": "Ataxia", "setting": "Mus musculus [5]", "value": 0, "unit": "%"}]}
{"smiles": "CN(CCO)CCN1C(=O)CC2(CCc3ccccc3C2)C1=O", "note": "(configuration not stated)", "values": [{"measurement": "Convulsion", "setting": "Mus musculus [1]", "value": 40, "unit": "%"}, {"measurement": "mortality", "setting": "[2]", "value": 0, "unit": "%"}, {"measurement": "Loss of righting reflex", "setting": "Mus musculus [3]", "value": 0, "unit": "%"}, {"measurement": "Protection", "setting": "Mus musculus [4]", "value": 30, "unit": "%"}, {"measurement": "Ataxia", "setting": "Mus musculus [5]", "value": 100, "unit": "%"}]}
{"smiles": "CN(CCO)CCCCN1C(=O)CC2(CCCc3ccccc32)C1=O", "note": "(configuration not stated)", "values": [{"measurement": "Convulsion", "setting": "Mus musculus [1]", "value": 0, "unit": "%"}, {"measurement": "mortality", "setting": "[2]", "value": 0, "unit": "%"}, {"measurement": "Loss of righting reflex", "setting": "Mus musculus [3]", "value": 0, "unit": "%"}, {"measurement": "Protection", "setting": "Mus musculus [4]", "value": 10, "unit": "%"}, {"measurement": "Ataxia", "setting": "Mus musculus [5]", "value": 0, "unit": "%"}]}
{"smiles": "CCN(CC)CCCN1C(=O)CC2(CCCc3cc(OC)ccc32)C1=O", "note": "(configuration not stated)", "values": [{"measurement": "mortality", "setting": "[2]", "value": 0, "unit": "%"}, {"measurement": "Loss of righting reflex", "setting": "Mus musculus [3]", "value": 0, "unit": "%"}, {"measurement": "Protection", "setting": "Mus musculus [4]", "value": 40, "unit": "%"}, {"measurement": "Ataxia", "setting": "Mus musculus [5]", "value": 100, "unit": "%"}]}
{"smiles": "CCN(CC)C(C)CCN1C(=O)CC2(CCCc3cc(OC)ccc32)C1=O", "note": "(configuration not stated)", "values": [{"measurement": "Convulsion", "setting": "Mus musculus [1]", "value": 0, "unit": "%"}, {"measurement": "mortality", "setting": "[2]", "value": 0, "unit": "%"}, {"measurement": "Loss of righting reflex", "setting": "Mus musculus [3]", "value": 0, "unit": "%"}, {"measurement": "Protection", "setting": "Mus musculus [4]", "value": 0, "unit": "%"}, {"measurement": "Ataxia", "setting": "Mus musculus [5]", "value": 60, "unit": "%"}]}
{"smiles": "CCN(CC)C(C)CN1C(=O)CC2(CCCc3ccc(O)cc32)C1=O", "note": "(configuration not stated)", "values": [{"measurement": "Convulsion", "setting": "Mus musculus [1]", "value": 0, "unit": "%"}, {"measurement": "mortality", "setting": "[2]", "value": 0, "unit": "%"}, {"measurement": "Loss of righting reflex", "setting": "Mus musculus [3]", "value": 0, "unit": "%"}, {"measurement": "Protection", "setting": "Mus musculus [4]", "value": 60, "unit": "%"}, {"measurement": "Ataxia", "setting": "Mus musculus [5]", "value": 50, "unit": "%"}]}
{"smiles": "COCCN(C)CCCN1C(=O)CC2(CCCc3ccccc32)C1=O", "note": "(configuration not stated)", "values": [{"measurement": "Convulsion", "setting": "Mus musculus [1]", "value": 100, "unit": "%"}, {"measurement": "mortality", "setting": "[2]", "value": 0, "unit": "%"}, {"measurement": "Loss of righting reflex", "setting": "Mus musculus [3]", "value": 100, "unit": "%"}, {"measurement": "Protection", "setting": "Mus musculus [4]", "value": 30, "unit": "%"}, {"measurement": "Ataxia", "setting": "Mus musculus [5]", "value": 100, "unit": "%"}]}
{"smiles": "COc1ccc2c(c1)CCCC21CC(=O)N(CCN(C)C)C1=O", "note": "(configuration not stated)", "values": [{"measurement": "Convulsion", "setting": "Mus musculus [1]", "value": 0, "unit": "%"}, {"measurement": "mortality", "setting": "[2]", "value": 0, "unit": "%"}, {"measurement": "Loss of righting reflex", "setting": "Mus musculus [3]", "value": 0, "unit": "%"}, {"measurement": "Protection", "setting": "Mus musculus [4]", "value": 20, "unit": "%"}, {"measurement": "Ataxia", "setting": "Mus musculus [5]", "value": 100, "unit": "%"}]}
{"smiles": "CCN(CC)C(C)CN1C(=O)CC2(CCCc3ccccc32)C1=O", "note": "(configuration not stated)", "values": [{"measurement": "Convulsion", "setting": "Mus musculus [1]", "value": 100, "unit": "%"}, {"measurement": "mortality", "setting": "[2]", "value": 0, "unit": "%"}, {"measurement": "Loss of righting reflex", "setting": "Mus musculus [3]", "value": 0, "unit": "%"}, {"measurement": "Protection", "setting": "Mus musculus [4]", "value": 50, "unit": "%"}, {"measurement": "Ataxia", "setting": "Mus musculus [5]", "value": 100, "unit": "%"}]}
{"smiles": "O=C1CC2(CCCc3ccccc32)C(=O)N1CCCN1CCOCC1", "note": "(configuration not stated)", "values": [{"measurement": "Convulsion", "setting": "Mus musculus [1]", "value": 0, "unit": "%"}, {"measurement": "mortality", "setting": "[2]", "value": 0, "unit": "%"}, {"measurement": "Loss of righting reflex", "setting": "Mus musculus [3]", "value": 0, "unit": "%"}, {"measurement": "Protection", "setting": "Mus musculus [4]", "value": 20, "unit": "%"}, {"measurement": "Ataxia", "setting": "Mus musculus [5]", "value": 100, "unit": "%"}]}
{"smiles": "CCN(CC)CCCCN1C(=O)CC2(CCCc3cc(O)ccc32)C1=O", "note": "(configuration not stated)", "values": [{"measurement": "Convulsion", "setting": "Mus musculus [1]", "value": 0, "unit": "%"}, {"measurement": "mortality", "setting": "[2]", "value": 0, "unit": "%"}, {"measurement": "Loss of righting reflex", "setting": "Mus musculus [3]", "value": 0, "unit": "%"}, {"measurement": "Protection", "setting": "Mus musculus [4]", "value": 70, "unit": "%"}, {"measurement": "Ataxia", "setting": "Mus musculus [5]", "value": 0, "unit": "%"}, {"measurement": "ED50", "setting": "Mus musculus [7]; Mus musculus, sc, read-out: ED50", "value": 0.26, "unit": "mmol/kg"}]}
{"smiles": "NCCCCCN1C(=O)CC2(CCCc3ccccc32)C1=O", "note": "(configuration not stated)", "values": [{"measurement": "Convulsion", "setting": "Mus musculus [1]", "value": 0, "unit": "%"}, {"measurement": "mortality", "setting": "[2]", "value": 0, "unit": "%"}, {"measurement": "Loss of righting reflex", "setting": "Mus musculus [3]", "value": 0, "unit": "%"}, {"measurement": "Protection", "setting": "Mus musculus [4]", "value": 20, "unit": "%"}, {"measurement": "Ataxia", "setting": "Mus musculus [5]", "value": 0, "unit": "%"}]}
{"smiles": "CCN(CC)C(C)CCN1C(=O)CC2(CCCc3ccccc32)C1=O", "note": "(configuration not stated)", "values": [{"measurement": "Convulsion", "setting": "Mus musculus [1]", "value": 0, "unit": "%"}, {"measurement": "mortality", "setting": "[2]", "value": 0, "unit": "%"}, {"measurement": "Loss of righting reflex", "setting": "Mus musculus [3]", "value": 0, "unit": "%"}, {"measurement": "Protection", "setting": "Mus musculus [4]", "value": 40, "unit": "%"}, {"measurement": "Ataxia", "setting": "Mus musculus [5]", "value": 100, "unit": "%"}]}
{"smiles": "COc1ccc2c(c1)CCCC21CC(=O)N(CCCN(C)C)C1=O", "note": "(configuration not stated)", "values": [{"measurement": "Convulsion", "setting": "Mus musculus [1]", "value": 0, "unit": "%"}, {"measurement": "mortality", "setting": "[2]", "value": 0, "unit": "%"}, {"measurement": "Loss of righting reflex", "setting": "Mus musculus [3]", "value": 0, "unit": "%"}, {"measurement": "Protection", "setting": "Mus musculus [4]", "value": 0, "unit": "%"}, {"measurement": "Ataxia", "setting": "Mus musculus [5]", "value": 100, "unit": "%"}]}
{"smiles": "CCN(CC)CCCCCN1C(=O)CC2(CCCc3ccccc32)C1=O", "note": "(single isomer, unassigned; (+))", "values": [{"measurement": "Protection", "setting": "Mus musculus [4]; 100 mg/kg", "value": 50, "unit": "%"}, {"measurement": "ED50", "setting": "Mus musculus [7]", "value": 0.21, "unit": "mmol/kg"}]}
{"smiles": "CCN(CC)CCCCCN1C(=O)CC2(CCCc3ccccc32)C1=O", "note": "(single isomer, unassigned; (-))", "values": [{"measurement": "Convulsion", "setting": "Mus musculus [1]", "value": 30, "unit": "%"}, {"measurement": "Protection", "setting": "Mus musculus [4]; 100 mg/kg", "value": 90, "unit": "%"}, {"measurement": "Ataxia", "setting": "Mus musculus [5]", "value": 100, "unit": "%"}, {"measurement": "ED50", "setting": "Mus musculus [7]", "value": 0.16, "unit": "mmol/kg"}]}
